# Published values of several laboratories.
# Compare with care: the assays were run in different laboratories.
# FLT3: Receptor-type tyrosine-protein kinase FLT3 (FLT3, Homo sapiens, UniProt P36888)
# DHFR: Dihydrofolate reductase (DHFR, Homo sapiens, UniProt P00374)
# FAAH: Fatty-acid amide hydrolase 1 (FAAH, Homo sapiens, UniProt O00519)
# ROCK1: Rho-associated protein kinase 1 (ROCK1, Homo sapiens, UniProt Q13464)
# TYRO3: Tyrosine-protein kinase receptor TYRO3 (TYRO3, Homo sapiens, UniProt Q06418)
# Aldo-keto reductase family 1 member B1: Aldo-keto reductase family 1 member B1 (Bos taurus, UniProt P16116)
# CSNK1D: Casein kinase I isoform delta (CSNK1D, Homo sapiens, UniProt P48730)
# EAPA: Endothiapepsin (EAPA, Cryphonectria parasitica, UniProt P11838)
SMILES,target,test,conditions,IC50
CC(C)Nc1ccnc(Nc2cccc(-c3nccs3)c2)n1,FLT3,"enzyme activity, inhibitor",,475 nM
N#Cc1ccc(Cn2ccc3c4c(N)nc(N)nc4ccc32)cc1,DHFR,"enzyme activity, inhibitor",,6.8 nM
O=C(Oc1nsnc1N1CCCCC1)N1CCCC1,FAAH,"enzyme activity, inhibitor",cell membranes,813 nM
CC(C)(C)n1nc(-c2cnc3cc(OC4CC4)ccc3c2)c(C(N)=O)c1N,ROCK1,cell-free assay,,> 10000 nM
CC(C)C[C@H](CC(=O)NO)C(=O)N[C@@H](Cc1ccccc1)C(=O)NCCN1CCOCC1,"Stromelysin-1 (MMP3, Homo sapiens, UniProt P08254)","enzyme activity, inhibitor, fluorescence",,225 nM
CSCC[C@H](NC(=O)[C@H](Cc1c[nH]c2ccccc12)NC(=O)CNC(=O)[C@H](Cc1ccc(O)cc1)NC(=O)[C@H](C)NC(=O)[C@@H](CCC(=O)O)NC(=O)CN1CCN(CC(=O)O)CCN(CC(=O)O)CCN(CC(=O)O)CC1)C(=O)N[C@@H](CC(=O)O)C(=O)N[C@@H](Cc1cccc2ccccc12)C(N)=O,"Gastrin/cholecystokinin type B receptor (CCKBR, Homo sapiens, UniProt P32239)","ligand displacement, radioligand",,3.51 nM
CC(C)Nc1ccnc(Nc2cccc(-c3ccncc3)c2)n1,FLT3,"enzyme activity, inhibitor",,284 nM
Nc1nc(Nc2ccc3c(c2)CC[C@@H](N2CCCC2)CC3)nn1-c1cc2c(nn1)-c1ccccc1CCC2,TYRO3,"enzyme activity, inhibitor",,927 nM
FC(F)(F)C1(Nc2ccnc(Nc3cccc(-c4cccnc4)c3)n2)CC1,FLT3,"enzyme activity, inhibitor",,< 6 nM
CCCOc1ccc(Nc2cc(C)nc3ccc(Cl)cc23)cc1,"Cell division protein FtsZ (Mycobacterium tuberculosis, UniProt P9WN95)","tubulin polymerisation, inhibitor",,22700 nM
CC[C@H](C)[C@H](NC(C)=O)C(=O)N[C@@H](CCC(=O)O)C(=O)N[C@H](C(=O)N[C@H](C=O)CC(=O)O)[C@@H](C)O,"Caspase-4 (CASP4, Homo sapiens, UniProt P49662)","enzyme activity, inhibitor",,784 nM
CC(=N/N=c1\scc(-c2ccc(Cl)cc2)n1-c1c(C)cccc1C)C12CC3CC(CC(C3)C1)C2,Aldo-keto reductase family 1 member B1,"enzyme activity, inhibitor, absorbance",,3510 nM
O=C1NCCc2sc(-c3ccncc3)cc21,CSNK1D,"enzyme activity, inhibitor",,1400 nM
O=C(Nc1ccc(Cl)cc1)N1CCC(n2c(=O)[nH]c3c(Br)cccc32)CC1,"Formamidopyrimidine-DNA glycosylase (Escherichia coli, UniProt P05523)","enzyme activity, inhibitor",,> 100000 nM
CC/C=C\C/C=C\C/C=C\C/C=C\C/C=C\CCCC(=O)O,"DNA topoisomerase 2-alpha (TOP2A, Homo sapiens, UniProt P11388)","enzyme activity, inhibitor",,10000 nM
Fc1ccc(C2CCN(c3nc(-c4ccccn4)nc4ccccc34)C2)cc1 (stereo not drawn),"Sterol 14-alpha demethylase (CYP51, Trypanosoma cruzi, UniProt Q7Z1V1)","enzyme activity, inhibitor, fluorescence",,> 100000 nM
C[C@@H]1Cc2ccccc2N1C(=O)NCCCCN(C)[C@@H]1Cc2cccc3[nH]c(=O)n(c23)C1,"5-hydroxytryptamine receptor 2C (HTR2C, Homo sapiens, UniProt P28335)","ligand displacement, radioligand",,> 10000 nM
CC[C@@H](C)Nc1ccnc(Nc2cccc(-c3cccnc3)c2)n1,FLT3,"enzyme activity, inhibitor",,< 6 nM
O=C(O)c1ccnc2c(O)cccc12,"Gamma-butyrobetaine dioxygenase (BBOX1, Homo sapiens, UniProt O75936)","enzyme activity, inhibitor",,111000 nM
CC(C)(C)n1nc(-c2ccc3nc(OC4CC4)ccc3c2)c(C(N)=O)c1N,ROCK1,cell-free assay,,> 10000 nM
Cc1ccc(C(=O)Nc2ccc(Oc3cc4cnn(C)c4cc3-c3cn[nH]c3)c(F)c2)c(=O)n1-c1ccc(F)cc1,TYRO3,"cell growth or viability, ATP luminescence",,28 nM
c1ccc(-c2cccc(Nc3nccc(NC4CCCCC4)n3)c2)cc1,FLT3,"enzyme activity, inhibitor",,> 12000 nM
CC(=N/N=c1\scc(-c2ccc(Cl)cc2)n1Cc1ccccc1)C12CC3CC(CC(C3)C1)C2,Aldo-keto reductase family 1 member B1,"enzyme activity, inhibitor, absorbance",,2180 nM
NNC(c1nnnn1CC(c1ccccc1)c1ccccc1)C1CCCCC1 (stereo not drawn),EAPA,"enzyme activity, inhibitor, fluorescence",,96800 nM
CCN(CC)CCCC[C@H](NC(=O)[C@H](CC(C)C)NC(=O)[C@H](C)NC(=O)[C@H](Cc1ccccc1)NC(=O)c1ccc(C(C)(C)C)cc1)C(=O)N[C@@H](CO)C(=O)OC,"Chromodomain Y-like protein 2 (CDYL2, Homo sapiens, UniProt Q8N8U2)","ligand displacement, TR-FRET",,85 nM
O=[N+]([O-])c1ccc(-c2cs/c(=N/N=C\c3c[nH]c4ccccc34)n2Cc2ccccc2)cc1,Aldo-keto reductase family 1 member B1,"enzyme activity, inhibitor, absorbance",,1520 nM
Cc1cnc(-c2ccc(-c3ccc(NC(=O)Nc4c(F)cc(F)cc4F)cc3F)c3c2C(=O)NC3)[nH]1,"Aurora kinase C (AURKC, Homo sapiens, UniProt Q9UQB9)","enzyme activity, inhibitor",,3 nM
Clc1ccc(Cn2c(-c3ccc(Cl)cc3)nc3ccccc32)cc1,DHFR,"enzyme activity, inhibitor",,10600 nM
COc1cccc(-c2cccc(Nc3nccc(NC4CCCCC4)n3)c2)c1,FLT3,"enzyme activity, inhibitor",,24500 nM
C/C(=N/N=c1/scc(-c2ccc(Br)cc2)n1-c1c(C)cccc1C)c1ccc2c(c1)OCCO2,Aldo-keto reductase family 1 member B1,"enzyme activity, inhibitor, absorbance",,3140 nM
Cc1ccc2nc(-c3ccc([N+](=O)[O-])cc3)n(Cc3ccc(Cl)cc3)c2c1,DHFR,"enzyme activity, inhibitor",,8010 nM
O=C(Oc1nsnc1N1CCc2ccccc2C1)N1CCCCC1,FAAH,"enzyme activity, inhibitor",cell membranes,17 nM
O=[N+]([O-])c1ccc(-c2nc3ccccc3n2Cc2ccccc2)cc1,DHFR,"enzyme activity, inhibitor",,12300 nM
COc1ccc2c(Oc3ccc4c(C(=O)Nc5ccccc5N)cccc4c3)ccnc2c1,"Aurora kinase A (AURKA, Homo sapiens, UniProt O14965)","enzyme activity, inhibitor",,> 500 nM
O=C(Oc1nsnc1N1CCCCC1)N1CCc2ccccc2C1,FAAH,"enzyme activity, inhibitor",cell membranes,562 nM
C/C(=N/N=c1/scc(-c2ccc(Br)cc2)n1Cc1ccccc1)c1ccc2c(c1)OCCO2,Aldo-keto reductase family 1 member B1,"enzyme activity, inhibitor, absorbance",,1390 nM
CC(C)Nc1ccnc(Nc2ccccc2-c2ccccc2)n1,FLT3,"enzyme activity, inhibitor",,> 24000 nM
O=C(Nc1cccnc1)N1CCC(Cc2cccc(Oc3ccc(C(F)(F)F)cn3)c2)CC1,"Monoglyceride lipase (MGLL, Homo sapiens, UniProt Q99685)","enzyme activity, inhibitor, absorbance",,> 10000 nM
NNC(COCc1ccccc1)c1nnnn1CCc1ccc(O)cc1 (stereo not drawn),EAPA,"enzyme activity, inhibitor, fluorescence",,89300 nM
CC1=C(/C=C/C(C)=C/C=C/C(C)=C/CO)C(C)(C)CCC1,"Prothrombin (F2, Bos taurus, UniProt P00735)","enzyme activity, inhibitor, fluorescence",,531000 nM
CN1CCN(c2ccc(Nc3ncc4cc(C#N)c(=O)n(C5CCCC5)c4n3)cc2)CC1,CSNK1D,"enzyme activity, inhibitor",,1770 nM
C/C(=N/N=c1/scc(-c2ccc(Cl)cc2)n1-c1ccccc1)c1ccc2c(c1)OCCO2,Aldo-keto reductase family 1 member B1,"enzyme activity, inhibitor, absorbance",,14500 nM
COC(=O)c1cccc(Nc2nccc(NC3CCCCC3)n2)c1,FLT3,"enzyme activity, inhibitor",,978 nM
CC(=N/N=c1\scc(-c2ccc(Br)cc2)n1-c1ccccc1C)C12CC3CC(CC(C3)C1)C2,Aldo-keto reductase family 1 member B1,"enzyme activity, inhibitor, absorbance",,10200 nM
CC(C)(C(=O)O)C1=C/C(=C\c2ccc(-c3ccccc3)cc2)c2ccc(F)cc21,"Prostaglandin G/H synthase 1 (PTGS1, Homo sapiens, UniProt P23219)","enzyme activity in cells, inhibitor",,1300 nM
